Data taken from ChEMBL document CHEMBL1122866, “3-Phenyl-1-indanamines. Potential antidepressant activity and potent inhibition of dopamine, norepinephrine, and serotonin uptake” (J Med Chem, 1985).

Legend:
Type in all cases: functional
Mus musculus [1] = organism: Mus musculus; test: Compound was tested for antagonistic activity against 5-HTP-induced potentiation in mice
Summary of the method: (§1)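 Mice dosed intraperitoneally; the result is reported as the ED50 in μmol/kg with a range in parentheses. Test compounds are racemates of >95% isomeric purity by TLC.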

[2] = target: Sodium-dependent dopamine transporter (Rattus norvegicus, UniProt P23977); test: Inhibition of dopamine uptake in rat synaptosomal fraction
Sequence of Sodium-dependent dopamine transporter (P23977 whole entry): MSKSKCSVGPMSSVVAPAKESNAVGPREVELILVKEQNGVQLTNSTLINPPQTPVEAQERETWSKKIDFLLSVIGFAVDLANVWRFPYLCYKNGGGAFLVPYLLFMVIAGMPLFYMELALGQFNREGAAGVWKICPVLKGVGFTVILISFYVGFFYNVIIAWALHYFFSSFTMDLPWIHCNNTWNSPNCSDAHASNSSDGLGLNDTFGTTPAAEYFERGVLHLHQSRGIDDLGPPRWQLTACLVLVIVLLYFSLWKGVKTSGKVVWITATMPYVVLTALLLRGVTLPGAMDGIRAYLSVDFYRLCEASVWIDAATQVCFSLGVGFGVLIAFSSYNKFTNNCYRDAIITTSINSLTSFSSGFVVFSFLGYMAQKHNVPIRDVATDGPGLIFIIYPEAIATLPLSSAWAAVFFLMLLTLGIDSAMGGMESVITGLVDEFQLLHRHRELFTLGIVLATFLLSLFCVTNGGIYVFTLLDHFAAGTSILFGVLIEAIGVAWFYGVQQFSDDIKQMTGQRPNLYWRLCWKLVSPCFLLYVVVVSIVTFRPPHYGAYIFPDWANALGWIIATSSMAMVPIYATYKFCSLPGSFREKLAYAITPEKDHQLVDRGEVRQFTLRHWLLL

Mus musculus [3] = organism: Mus musculus; test: Antagonistic activity against tetrabenazine-induced ptosis in mice; summary of the method: as §1
[4] = target: Norepinephrine transporter (Rattus norvegicus, UniProt Q9WTR4); test: Inhibition of noradrenaline uptake in rat synaptosomal fraction
Sequence of Norepinephrine transporter (Q9WTR4 whole entry): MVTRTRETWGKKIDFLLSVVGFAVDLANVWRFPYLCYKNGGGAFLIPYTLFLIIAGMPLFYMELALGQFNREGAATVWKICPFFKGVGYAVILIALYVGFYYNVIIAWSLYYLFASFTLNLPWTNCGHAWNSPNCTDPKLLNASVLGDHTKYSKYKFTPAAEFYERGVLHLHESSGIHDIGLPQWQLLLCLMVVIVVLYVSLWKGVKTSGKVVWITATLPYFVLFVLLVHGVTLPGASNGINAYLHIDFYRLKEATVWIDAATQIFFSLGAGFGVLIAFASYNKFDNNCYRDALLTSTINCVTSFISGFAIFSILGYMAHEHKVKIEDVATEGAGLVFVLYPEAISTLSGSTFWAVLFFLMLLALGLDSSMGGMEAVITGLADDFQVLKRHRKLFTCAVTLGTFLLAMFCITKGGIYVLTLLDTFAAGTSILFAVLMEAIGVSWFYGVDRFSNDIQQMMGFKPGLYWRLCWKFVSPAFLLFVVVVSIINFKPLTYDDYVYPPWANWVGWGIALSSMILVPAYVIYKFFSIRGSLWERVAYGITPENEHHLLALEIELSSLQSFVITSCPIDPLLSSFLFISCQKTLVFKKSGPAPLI
Summary of the method: (§2)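 Synaptosomal uptake of DA, NE or 5-HT measured. The IC50 is in nM and is the mean of at least two determinations, each using five test concentrations in triplicate.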

[5] = target: Sodium-dependent serotonin transporter (Rattus norvegicus, UniProt P31652); test: Inhibition of 5-HT uptake in rat synaptosomal fraction; summary of the method: as §2
Sequence of Sodium-dependent serotonin transporter (P31652 whole entry): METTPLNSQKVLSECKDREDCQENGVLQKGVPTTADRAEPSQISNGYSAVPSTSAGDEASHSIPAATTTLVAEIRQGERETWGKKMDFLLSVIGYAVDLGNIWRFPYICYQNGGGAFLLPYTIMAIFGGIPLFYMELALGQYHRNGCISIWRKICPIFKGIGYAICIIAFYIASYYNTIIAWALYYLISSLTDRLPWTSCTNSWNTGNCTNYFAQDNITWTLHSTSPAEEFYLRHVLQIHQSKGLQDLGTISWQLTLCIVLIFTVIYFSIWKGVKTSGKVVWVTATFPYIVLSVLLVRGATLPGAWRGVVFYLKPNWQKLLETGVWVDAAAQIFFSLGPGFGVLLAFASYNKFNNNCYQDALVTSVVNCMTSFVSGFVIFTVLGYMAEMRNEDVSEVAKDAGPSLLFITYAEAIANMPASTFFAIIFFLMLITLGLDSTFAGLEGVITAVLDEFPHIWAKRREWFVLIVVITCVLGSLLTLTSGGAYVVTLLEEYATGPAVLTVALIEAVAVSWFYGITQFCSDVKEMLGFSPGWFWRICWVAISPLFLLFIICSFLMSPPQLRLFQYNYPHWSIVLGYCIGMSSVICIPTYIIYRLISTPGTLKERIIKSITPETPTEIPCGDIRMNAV

Mus musculus [6] = organism: Mus musculus; test: Antagonistic activity against tetrabenazine-induced ptosis in mice.; summary of the method: as §1
Mus musculus [7] = organism: Mus musculus; test: Antagonistic activity against 5-HTP induced potentiation in mice; summary of the method: as §1

Row | Structure (SMILES) | ED50 (Mus musculus [1]) [µM/kg] | IC50 [2] [nM] | ED50 (Mus musculus [3]) [µM/kg] | IC50 [4] [nM] | IC50 [5] [nM] | ED50 (Mus musculus [6]) [µmol/kg] | ED50 (Mus musculus [7]) [µmol/kg] | ED50 (Mus musculus [6]; Mus musculus, read-out: ED50) [µmol/kg] | ED50 (Mus musculus [3]; Mus musculus, read-out: ED50) [µmol/kg] | ED50 (Mus musculus [1]; Mus musculus, read-out: ED50) [µmol/kg]
1 | CNC1CC(c2ccc(Cl)c(Cl)c2)c2ccc(OC)cc21 (configuration not stated) | 14 | 2.5 | 7 | 0.67 | 0.62 |  |  |  |  | 
2 | CNC1CC(c2ccc(Cl)cc2)c2ccccc21 (configuration not stated) |  | 5.6 |  | 0.51 | 4 | >155 |  |  |  | 
3 | CNCCCC1(c2ccccc2)SC(C)(C)c2ccccc21 (configuration not stated) |  | 9300 |  | 0.79 | 850 |  | > 115 | 2.3 |  | 
4 | CN(C)C1CC(c2ccc(F)c(F)c2)c2ccccc21 (configuration not stated) [listing 1 of 2 here] |  | 180 |  | 29 | 1.3 | 13 |  |  |  | 
5 | CN(C)C1CC(c2ccc(Cl)c(Cl)c2)c2ccc(O)cc21 (configuration not stated) |  | 7.9 |  | 16 | 0.37 |  |  |  | 22 | 
6 | CNC1CC(c2ccc(Cl)c(Cl)c2)c2ccc(OC)cc21.Cl (configuration not stated) | 2.9 | 19 |  | 19 | 0.53 |  |  |  | 14 | 
7 | CN(C)C1CC(c2ccc(F)c(F)c2)c2ccccc21 (configuration not stated) [listing 2 of 2 here] |  | 250 |  | 62 | 20 |  |  | 7.1 |  | 
8 | CNC1CC(c2ccc(C(F)(F)F)cc2)c2ccccc21 (configuration not stated) |  | 160 |  | 67 | 4.7 |  | 45 | 58 |  | 
9 | OCCNC1CC(c2ccc(Cl)c(Cl)c2)c2ccccc21 (configuration not stated) |  |  |  |  |  |  | > 111 | > 111 | 75 | 171
10 | CNC1CC(c2ccc(Cl)c(C(F)(F)F)c2)c2ccccc21 (configuration not stated) |  | 3500 |  | 25 | 4.2 |  | 55 | > 110 |  | 
11 | CNC1CC(c2ccc(Cl)cc2)c2ccccc21.Cl (configuration not stated) |  | 120 |  | 24 | 0.65 | 376 |  |  |  | 
12 | CNC1CC(c2ccccc2)c2ccccc21 (configuration not stated) |  | 1400 |  | 320 | 210 |  | 211 | > 154 |  | 
13 | CN(C)C1CC(c2ccc(F)cc2)c2ccc(F)cc21.Cl (configuration not stated) |  | 620 |  | 350 | 18 | 28 |  |  |  | 
14 | CN1CCN(C2CC(c3ccc(Cl)c(Cl)c3)c3ccccc32)CC1 (single isomer, unassigned; (-)) |  | 10 | 26 |  |  |  |  |  |  | 
15 | CN(C)C1CC(c2ccccc2)c2ccccc21.Cl (stereo in doubt; 31) |  | 600 |  | 130 | 150 | 17 |  |  |  | 
16 | CN(C)C1CC(c2ccc(F)cc2)c2ccccc21.Cl (stereo in doubt; 33) |  | 320 |  | 100 | 33 | 7.8 |  |  |  | 
17 | CN(C)C1CC(c2ccc(Cl)cc2)c2ccccc21 (stereo in doubt; 35) |  | 140 |  | 23 | 0.64 | 56 |  |  |  | 
18 | CNC1CC(c2ccc(Br)cc2)c2ccccc21 (stereo in doubt; 36) |  | 2.5 |  | 0.3 | 0.28 |  |  | 47 |  | 
19 | CN(C)C1CC(c2ccc(Br)cc2)c2ccccc21 (stereo in doubt; 37) |  | 54 |  | 28 | 0.04 | 9.8 |  |  |  | 
20 | CNC1CC(c2cccc(Cl)c2)c2ccccc21.Cl (stereo in doubt; 39) |  | 14 |  | 0.12 | 41 | 45 |  |  |  | 
21 | CN(C)C1CC(c2cccc(Cl)c2)c2ccccc21.Cl (stereo in doubt; 40) |  | 71 |  | 15 | 36 | 10 |  |  |  | 
22 | CNC1CC(c2ccc(F)c(F)c2)c2ccccc21.Cl (stereo in doubt; 41) |  | 21 |  | 1.6 | 49 | 58 |  |  |  | 
23 | CNC1CC(c2ccc(Cl)cc2Cl)c2ccccc21.Cl (stereo in doubt; 48) |  | 510 |  | 15 | 0.91 | 19 |  |  |  | 
24 | CN(C)C1CC(c2ccc(Cl)cc2Cl)c2ccccc21.Cl (stereo in doubt; 49) |  | 2000 |  | 90 | 0.58 | 23 |  |  |  | 

Row | Structure (SMILES) | ED50 (Mus musculus [1]) [µM/kg] | IC50 [2] [nM] | ED50 (Mus musculus [3]) [µM/kg] | IC50 [4] [nM] | IC50 [5] [nM] | ED50 (Mus musculus [6]) [µmol/kg] | ED50 (Mus musculus [7]) [µmol/kg] | ED50 (Mus musculus [6]; Mus musculus, read-out: ED50) [µmol/kg] | ED50 (Mus musculus [3]; Mus musculus, read-out: ED50) [µmol/kg] | ED50 (Mus musculus [1]; Mus musculus, read-out: ED50) [µmol/kg]
25 | CNC1CC(c2ccc(Cl)c(Cl)c2)c2ccc(F)cc21.Cl (stereo in doubt; 50) |  | 0.12 |  | 0.71 | 2.3 | 33 |  |  |  | 
26 | CN(C)C1CC(c2ccc(Cl)c(Cl)c2)c2ccc(F)cc21 (stereo in doubt; 51) |  | 12 |  | 21 | 1.1 |  |  | > 111 |  | 
27 | COc1ccc2c(c1)C(N(C)C)CC2c1ccc(Cl)c(Cl)c1 (stereo in doubt; 53) | 14 | 10 | 33 | 16 | 1.6 |  |  |  |  | 
28 | CNC1CC(c2ccc(Cl)c(Cl)c2)c2ccc(O)cc21 (stereo in doubt; 54) |  | 0.52 | 21 | 0.82 | 2.5 |  |  |  |  | 
29 | CN(C)C1CC(c2ccc(F)cc2)c2ccc(C(F)(F)F)cc21 (stereo in doubt; 57) |  | 240 |  | 85 | 43 |  |  | 116 |  | 
30 | CN(C)C1CC(c2ccc(Cl)cc2)c2ccccc21 (stereo in doubt; 63) |  | 190 |  | 4.4 | 0.34 |  |  | 43 |  | 
31 | CNC1CC(c2ccc(Br)cc2)c2ccccc21.Cl (stereo in doubt; 64) |  | 67 |  | 8.8 | 0.16 | 29 |  |  |  | 
32 | CN(C)C1CC(c2ccc(Br)cc2)c2ccccc21 (stereo in doubt; 65) |  | 83 |  | 4.3 | 0.14 | 2.3 |  |  |  | 
33 | CNC1CC(c2cccc(Cl)c2)c2ccccc21.Cl (stereo in doubt; 66) |  | 220 |  | 19 | 6.8 | 119 |  |  |  | 
34 | CN(C)C1CC(c2cccc(Cl)c2)c2ccccc21.Cl (stereo in doubt; 67) |  | 54 |  | 0.77 | 2.6 | 85 |  |  |  | 
35 | CNC1CC(c2ccc(F)c(F)c2)c2ccccc21.Cl (stereo in doubt; 68) |  | 150 |  | 33 | 4.6 | 23 |  |  |  | 
36 | CNC1CC(c2ccc(Cl)cc2Cl)c2ccccc21.Cl (stereo in doubt; 74) |  | 100 |  | 6.1 | 21 | 98 |  |  |  | 
37 | CNC1CC(c2ccc(Cl)c(Cl)c2)c2ccc(F)cc21.Cl (stereo in doubt; 76) |  | 5 |  | 14 | 0.75 | 15 |  |  |  | 
38 | COc1ccc2c(c1)C(N(C)C)CC2c1ccc(Cl)c(Cl)c1 (stereo in doubt; 79) |  | 15 |  | 3 | 2 |  |  |  | 34 | 7.4
39 | CNC1CC(c2ccc(Cl)c(Cl)c2)c2ccc(O)cc21 (stereo in doubt; 80) |  | 4.1 |  | 6.3 | 0.11 |  |  |  | 15 | 59
40 | CCN(CC)C1CC(c2ccc(Cl)c(Cl)c2)c2ccccc21.Cl (stereo in doubt; 85) |  | 2.1 |  | 0.56 | 2.8 | 52 |  |  |  | 
41 | CCCNC1CC(c2ccc(Cl)c(Cl)c2)c2ccccc21.Cl (stereo in doubt; 87) |  | 6.6 |  | 0.66 | 150 | 68 |  |  |  | 
42 | CCCN(CCC)C1CC(c2ccc(Cl)c(Cl)c2)c2ccccc21.Cl (stereo in doubt; 89) |  | 150 |  | 73 | 720 | 25 |  |  |  | 
43 | Clc1ccc(C2CC(N3CCCCC3)c3ccccc32)cc1Cl (stereo in doubt; 100) |  | 79 |  | 79 | 420 |  |  | > 104 |  | 
44 | CN1CCN(C2CC(c3ccc(Cl)c(Cl)c3)c3ccccc32)CC1 (stereo in doubt; 101) |  | 11 | 48 |  |  |  |  |  |  | 97
45 | CN1CCN(C2CC(c3ccc(Cl)c(Cl)c3)c3ccccc32)CC1 (stereo in doubt; 102) |  | 4.4 | 100 |  |  |  |  |  |  | 
46 | CN1CCN(C2CC(c3ccc(Cl)c(Cl)c3)c3ccccc32)CC1 (stereo in doubt; (-)-102) |  | 2.3 | 69 |  |  |  |  |  |  | 
47 | CN(C)CCCC1(c2ccc(F)cc2)OCc2cc(C#N)ccc21 (configuration not stated) [CITALOPRAM] |  |  |  |  |  |  |  |  | 51 | 
48 | CNCCCC1(c2ccccc2)OC(C)(C)c2ccccc21 (configuration not stated) [TALOPRAM] |  | 44000 |  | 2.9 | 1400 |  |  |  | 1.2 | 44
